Laboratory results from ChEMBL document CHEMBL1123024, “5,6-Diaryl-2,3-dihydroimidazo[2,1-b]thiazoles: a new class of immunoregulatory antiinflammatory agents” (1985).

Key:
Type in all cases: functional
Mus musculus [1] = organism: Mus musculus; test: Immunoregulatory activity against mouse contact sensitivity was evaluated as percent change
How it was run: (§1)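 Male C57B1/6 mice were sensitized with 0.1 mL of 5% oxazolone in absolute ethanol on the clipped abdomen. At 45 h the left hind leg was challenged with 5% oxazolone. Compound was given po in 0.5% tragacanth. Edema was read plethysmographically 24 h later as left minus right leg volume. Six mice vs eight controls; Student's t test.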

Rattus norvegicus [2] = test: Percent change in immune R16 inflammatory lesions in rat adjuvant-induced arthritis at 50 mg/kg
How it was run: (§2)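 Male Wistar rats received 0.75 mg M. butyricum in paraffin oil intradermally into the left hindpaw. Compounds were given daily po in 0.5% tragacanth from the injection day for 17 days, skipping days 4, 5, 11 and 12. Leg volumes were read by mercury displacement: left leg on day 3, both legs on day 16. Eight treated rats vs 16 vehicle controls; Student's t test. ED25 is the dose giving a 25% volume decrease, from at least three doses, with 95% limits by Fieller's theorem.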

Rattus norvegicus [3] = test: Percent change in nonimmune L16 inflammatory lesions in rat adjuvant-induced arthritis at 50 mg/kg; how it was run: as §2
Rattus norvegicus [4] = test: Percent change in nonimmune L3 inflammatory lesions in rat adjuvant-induced arthritis at 50 mg/kg; how it was run: as §2
Rattus norvegicus [5] = test: Compound was tested by carrageenan -induced paw edema for percent change in paw volume of control sham operated rats at 100 mg/kg.
How it was run: (§3)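 Normal, adrenalectomized or sham-operated Lewis rats were dosed po in 0.5% tragacanth, hydrated. 1 h later paw volume was read, then […] of 1% carrageenan in 0.9% saline was injected into the right hindpaw plantar surface. Volume was re-read at 3 h. Percent change, treated vs control; Student's t test.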

Mus musculus [6] = organism: Mus musculus; test: Immunoregulatory activity against oxazolone induced mouse contact sensitivity was evaluated as percent change; the % change in Not statistically Significant; how it was run: as §1
Rattus norvegicus [7] = test: The compound was tested for percent change in immune R16 inflammatory lesions in rat adjuvant-induced arthritis at 50 mg/kg; how it was run: as §2
Rattus norvegicus [8] = test: The compound was tested for percent change in nonimmune L16 inflammatory lesions in rat adjuvant-induced arthritis at 50 mg/kg; how it was run: as §2
Rattus norvegicus [9] = test: The compound was tested for percent change in nonimmune L3 inflammatory lesions in rat adjuvant-induced arthritis at 50 mg/kg; how it was run: as §2
Rattus norvegicus [10] = test: Compound was tested by carrageenan -induced paw edema for percent change in paw volume of control sham operated rats at 50 mg/kg; the % change was Not statistically significant; how it was run: as §3
Rattus norvegicus [11] = test: Compound was tested by carrageenan -induced paw edema for percent change in paw volume of control sham operated rats at 50 mg/kg.; how it was run: as §3
Mus musculus [12] = organism: Mus musculus; test: Immunoregulatory activity against oxazolone induced mouse contact sensitivity was evaluated as percent change; how it was run: as §1
Rattus norvegicus [13] = test: The compound was tested for percent change in nonimmune L3 inflammatory lesions in rat adjuvant-induced arthritis at 50 mg/kg; the %change is Not statistically significant; how it was run: as §2
Rattus norvegicus [14] = test: Compound was tested by carrageenan-induced paw edema for percent change in paw volume of control sham operated rats at 50 mg/kg; the %change is Not statistically significant; how it was run: as §3

Structure (SMILES)	Change (Mus musculus [1]) [%]	Change (Rattus norvegicus [2]) [%]	Change (Rattus norvegicus [3]) [%]	Change (Rattus norvegicus [4]) [%]	further results
COc1ccc(-c2nc3n(c2-c2ccc(OC)cc2)CCCS3)cc1	30	-20	-4	-2	–
FC(F)(F)c1ccc(-c2nc3n(c2-c2ccc(C(F)(F)F)cc2)CCS3)cc1	89	1	12	0	Change (Rattus norvegicus [5]): 4%
COc1ccc(-c2cn3c(n2)SCC3)cc1	132	-16	-10	-3	–
CCSc1nc(-c2ccc(OC)cc2)c(-c2ccc(OC)cc2)[nH]1	119	-37	-42	-31	–
COc1cc(-c2nc3n(c2-c2cc(OC)c(OC)c(OC)c2)CCS3)cc(OC)c1OC	75	-19	0	-2	–
CCCCOc1ccc(-c2nc3n(c2-c2ccc(OCCCC)cc2)CCS3)cc1	130	2	2	5	–
Clc1ccc(-c2nc3n(c2-c2ccc(Cl)cc2)CCS3)cc1	43	-38	-35	-18	–
C[S+]([O-])c1ccc(-c2nc3n(c2-c2ccc([S+](C)[O-])cc2)CC[S+]3[O-])cc1 (stereo not drawn)	–	–	–	–	Change (Mus musculus [6]): 38%; Change (Rattus norvegicus [7]): -47%; Change (Rattus norvegicus [8]): -44%; Change (Rattus norvegicus [9]): -27%; Change (Rattus norvegicus [10]): 10%
CCN(C(C)=O)c1ccc(-c2nc3n(c2-c2ccc(N(CC)C(C)=O)cc2)CCS3)cc1	43	-10	-1	-4	–
COc1ccc(-c2nc(SC)n(C)c2-c2ccc(OC)cc2)cc1	150	-35	-31	-24	–
COc1ccc(-c2nc3n(c2-c2ccccc2)CCS3)cc1	26	1	-10	-5	–
C=CCOc1ccc(-c2nc3n(c2-c2ccc(OCC=C)cc2)CCS3)cc1	71	-21	-2	-2	–
c1ccc(-c2nc3n(c2-c2ccccc2)CCS3)cc1	–	-4	-4	-12	Change (Rattus norvegicus [5]): -7%; Change (Rattus norvegicus [11]): -9%
c1cc2c(cc1-c1nc3n(c1-c1ccc4c(c1)OCO4)CCS3)OCO2	16	-27	-23	-18	–
O=S1(=O)CCn2c1nc(-c1ccc(F)cc1)c2-c1ccc(F)cc1	–	–	–	–	Change (Mus musculus [12]): 20%; Change (Rattus norvegicus [7]): -34%; Change (Rattus norvegicus [8]): -17%; Change (Rattus norvegicus [13]): -6%; Change (Rattus norvegicus [14]): 3%
C[S+]([O-])c1ccc(-c2nc3n(c2-c2ccc([S+](C)[O-])cc2)CCS3)cc1 (stereo not drawn)	117	-19	-27	-25	–
Cl.Fc1ccc(-c2nc3n(c2-c2ccc(F)cc2)CCS3)cc1	79	-49	-36	-39	Change (Rattus norvegicus [5]): 6%; Change (Rattus norvegicus [11]): -9%
FC(F)(F)COc1ccc(-c2nc3n(c2-c2ccc(OCC(F)(F)F)cc2)CCS3)cc1	26	-3	-20	-13	–
COc1ccc(-c2nc3n(c2-c2ccc(OC)c(F)c2)CCS3)cc1F	88	-3	0	1	–
CSc1ccc(-c2nc3n(c2-c2ccc(SC)cc2)CCS3)cc1	73	-38	-36	-25	Change (Rattus norvegicus [11]): -33%
Cc1cccc(-c2nc3n(c2-c2cccc(C)c2)CCS3)c1	38	-5	-13	-14	–
CC(=O)Nc1ccc(-c2nc3n(c2-c2ccc(NC(C)=O)cc2)CCS3)cc1	78	–	-1	3	Change (Rattus norvegicus [7]): 12%
Fc1ccc(-c2nc3n(c2-c2ccc(F)cc2)CCS3)cc1	79	-49	-36	-39	–
Cc1ccc(-c2nc3n(c2-c2ccc(C)cc2)CCS3)cc1	86	-7	0	-6	–
